Source: ChEMBL document CHEMBL1833941, “Structural requirement of arylindolylpropenones as anti-bladder carcinoma cells agents” (Bioorg Med Chem, 2011)
Activity calls are given as the source filed them. The rule behind the calls is not given here.

Tests used:
RT-112 [1] = assay: Antiproliferative activity against human RT112 cells after 48 hrs by MTT assay; type: functional, cell-based; settings: RT-112, 48 h
In short: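 RT112 bladder carcinoma cells in RPMI 1640 with 10% FCS and 2 mM glutamine, 37 °C, 5% CO2. Seeded 3×10^3 cells/well, treated after 24 h with a concentration series for 48 h; DMSO vehicle control. MTT 3 h at 37 °C, formazan dissolved in DMSO, A570 with 650 nm reference. Survival relative to vehicle (100%); IC50 from dose-response curves; triplicates, three independent experiments.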

RT-112 [2] = assay: Cell cycle arrest in human RT112 cells by accumulation of cells at G2+M phase at 3 uM after 24 hrs by propidium iodide-staining-based flow cytometry (reference value: 14%); type: functional
RT-112 [3] = assay: Cell cycle arrest in human RT112 cells by accumulation of cells at G2/M phase at 3 uM after 12 hrs by propidium iodide-staining-based flow cytometry (reference value: 14%); type: functional
RT-112 [4] = assay: Induction of apoptosis in human RT112 cells assessed as hypodiploid DNA at sub-G1 phase after 48 hrs by propidium iodide-staining-based flow cytometry; type: functional, cell-based
In short: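 Same PI/RNase flow cytometry as the cell cycle work in RT112 cells, with treatment extended to 48 h. Apoptosis scored as a hypodiploid (sub-G1) DNA peak; DMSO vehicle as control.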

RT-112 [5] = assay: Cell cycle arrest in human RT112 cells by accumulation of cells at G1 phase at 3 uM after 12 hrs by propidium iodide-staining-based flow cytometry (reference value: 69%); type: functional
RT-112 [6] = assay: Cell cycle arrest in human RT112 cells by accumulation of cells at S phase at 3 uM after 12 hrs by propidium iodide-staining-based flow cytometry (reference value: 17%); type: functional
RT-112 [7] = assay: Cell cycle arrest in human RT112 cells by accumulation of cells at G2+M phase at 4 uM after 24 hrs by propidium iodide-staining-based flow cytometry (reference value: 14%); type: functional
RT-112 [8] = assay: Cell cycle arrest in human RT112 cells by accumulation of cells at G2+M phase at 4 uM after 12 hrs by propidium iodide-staining-based flow cytometry (reference value: 14%); type: functional

SMILES	IC50 (RT-112 [1]) [µM]	also measured
COc1ccc(/C=C/C(=O)c2cn(C)c3ccccc23)c(OC)c1	57.7	–
Cn1cc(C(=O)/C=C/c2ccccc2)c2ccccc21	30.6	–
Cn1cc(/C=C/C(=O)c2cn(C)c3ccccc23)c2ccccc21	63	–
COc1cc(OC)c(/C=C/C(=O)c2cn(C)c3ccc(C(=O)O)cc23)c(OC)c1	86.1	–
Cn1cc(C(=O)/C=C/c2ccccc2F)c2ccccc21	28.7	–
COc1cc(OC)c(C(=O)/C=C/c2ccc3c(ccn3C)c2)c(OC)c1	54.3	–
CN(C)c1ccc(/C=C/C(=O)c2cn(C)c3ccccc23)cc1	7.5	–
COc1cc(OC)c(/C=C/C(=O)c2cn(C)c3ccc(OC)cc23)c(OC)c1	3.1	Activity (RT-112 [2]): Active; Activity (RT-112 [3]): 91%; Activity (RT-112 [4]): Active; Activity (RT-112 [5]): 5%; Activity (RT-112 [6]): inactive
CN1CCN(c2ccc(/C=C/C(=O)c3cn(C)c4ccccc34)cc2)CC1	11.7	–
COc1cccc(OC)c1/C=C/C(=O)c1cn(C)c2ccccc12	47.4	–
CN1CCN(c2ccccc2/C=C/C(=O)c2cn(C)c3ccccc23)CC1	26.4	–
Cn1ccc2cc(/C=C/C(=O)c3cn(C)c4ccccc34)ccc21	4	Activity (RT-112 [7]): 34%; Activity (RT-112 [4]): Active; Activity (RT-112 [8]): 65%
COc1cc(OC)c(/C=C/C(=O)c2cn(C)c3ccccc23)c(OC)c1	3.2	Activity (RT-112 [2]): Active; Activity (RT-112 [3]): 74%; Activity (RT-112 [4]): Active; Activity (RT-112 [5]): 16%; Activity (RT-112 [6]): inactive
COc1cc(/C=C/C(=O)c2cn(C)c3ccccc23)cc(OC)c1OC	42.4	–
Cn1cc(C(=O)/C=C/c2c(Cl)cccc2Cl)c2ccccc21	7.8	–
